Activity calls are given as the source filed them. No cut-off for these calls is given here.
Key:
[1] = test system: Gallus gallus; test: Induction of bone calcium mobilization in vitamin-D-deficient chicken assessed per 100 ml of serum at 163 nmol, ip using 45Ca2+ and 40Ca2+ after 5 to 36 hrs; assay type: functional, organism-based
How it was run: (§1)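 Rachitic chicks given a single 163-nmol intraperitoneal dose and sampled between 5 and 36 h afterward. ICA and BCM were read by the Hibberd–Norman procedure: duodenal 45Ca2+/40Ca2+ load, then serum collected 30 min later. ICA was taken as serum radioactivity and BCM as serum calcium by atomic absorption.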

[2] = test system: Gallus gallus; test: Induction of intestinal calcium absorption in vitamin-D-deficient chicken assessed per 0.2 ml of plasma at 163 nmol, ip using 45Ca2+ and 40Ca2+ after 5 to 36 hrs; assay type: functional, organism-based; how it was run: as §1
[3] = organism: Gallus gallus; test: Displacement of [3H]-1-alpha,25-(OH)2-D3 from chicken intestinal cytosol chromatin receptor after 30 mins by scintillation counting relative to 1-alpha,25-(OH)2-D3
How it was run: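 Reconstituted chick intestinal cytosol–chromatin receptor system. Nonradioactive competitor plus tritiated 1α,25-(OH)2-D3 (2 × 10^-8 M, constant saturating) with chromatin (375 μg DNA) in cytosol, incubated 30 min at 25 °C. Chromatin reisolated by centrifugation, washed three times (0.5% Triton X-100, 0.01 M Tris-HCl pH 8.5), and bound tritium counted by liquid scintillation. Expressed as RCI, with 1α,25-(OH)2-D3 set at 100.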

[4] = test system: Gallus gallus; test: Induction of bone calcium mobilization in vitamin-D-deficient chicken assessed per 100 ml of serum at 62 nmol, ip using 45Ca2+ and 40Ca2+ after 14 hrs; assay type: functional
How it was run: (§2)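 White Leghorn cockerels raised 4 weeks on a rachitogenic low-calcium diet without vitamin D, switched to a zero-calcium diet 3 days before assay. Analogue given intraperitoneally. Under light ether anesthesia, 5 μCi 45Ca2+ plus 4 mg 40Ca2+ carrier was put into the exposed duodenum. Birds were decapitated 30 min later and blood allowed to clot. Serum Ca2+ measured by atomic absorption on diluted serum, as mg/100 mL ± SEM.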

[5] = test system: Gallus gallus; test: Induction of intestinal calcium absorption in vitamin-D-deficient chicken assessed per 0.2 ml of plasma at 62 nmol, ip using 45Ca2+ and 40Ca2+ after 36 hrs; assay type: functional
How it was run: (§3)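 Rachitic White Leghorn cockerels (4 weeks on a rachitogenic low-calcium diet without vitamin D, zero-calcium diet for the final 3 days) dosed intraperitoneally. Under light ether anesthesia, 5 μCi 45Ca2+ plus 4 mg 40Ca2+ carrier was placed in the duodenum. Birds were decapitated after 30 min. 45Ca radioactivity counted per 0.2 mL serum aliquot (cpm ± SEM). The enhancement ratio is relative to vitamin D-deficient controls.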

[6] = test system: Gallus gallus; test: Induction of intestinal calcium absorption in vitamin-D-deficient chicken assessed per 0.2 ml of plasma at 62 nmol, ip using 45Ca2+ and 40Ca2+ after 14 hrs; assay type: functional; how it was run: as §3
[7] = test system: Gallus gallus; test: Induction of bone calcium mobilization in vitamin-D-deficient chicken assessed per 100 ml of serum at 62 nmol, ip using 45Ca2+ and 40Ca2+ after 24 hrs; assay type: functional; how it was run: as §2
[8] = test system: Gallus gallus; test: Induction of intestinal calcium absorption in vitamin-D-deficient chicken assessed per 0.2 ml of plasma at 310 nmol, ip using 45Ca2+ and 40Ca2+ after 14 hrs relative to control; assay type: functional; how it was run: as §3
[9] = test system: Gallus gallus; test: Induction of intestinal calcium absorption in vitamin-D-deficient chicken assessed per 0.2 ml of plasma at 310 nmol, ip using 45Ca2+ and 40Ca2+ after 14 hrs; assay type: functional; how it was run: as §3
[10] = test system: Gallus gallus; test: Induction of intestinal calcium absorption in vitamin-D-deficient chicken assessed per 0.2 ml of plasma at 62 nmol, ip using 45Ca2+ and 40Ca2+ after 18 hrs; assay type: functional; how it was run: as §3
[11] = test system: Gallus gallus; test: Induction of intestinal calcium absorption in vitamin-D-deficient chicken assessed per 0.2 ml of plasma at 15.5 nmol, ip using 45Ca2+ and 40Ca2+ after 14 hrs relative to control; assay type: functional; how it was run: as §3
[12] = test system: Gallus gallus; test: Induction of bone calcium mobilization in vitamin-D-deficient chicken assessed per 100 ml of serum at 62 nmol, ip using 45Ca2+ and 40Ca2+ after 36 hrs; assay type: functional; how it was run: as §2
[13] = test system: Gallus gallus; test: Induction of bone calcium mobilization in vitamin-D-deficient chicken assessed per 100 ml of serum at 62 nmol, ip using 45Ca2+ and 40Ca2+ after 18 hrs; assay type: functional; how it was run: as §2
[14] = test system: Gallus gallus; test: Induction of intestinal calcium absorption in vitamin-D-deficient chicken assessed per 0.2 ml of plasma at 62 nmol, ip using 45Ca2+ and 40Ca2+ after 14 hrs relative to control; assay type: functional; how it was run: as §3
[15] = test system: Gallus gallus; test: Induction of intestinal calcium absorption in vitamin-D-deficient chicken assessed per 0.2 ml of plasma at 15.5 nmol, ip using 45Ca2+ and 40Ca2+ after 14 hrs; assay type: functional; how it was run: as §3
[16] = test system: Gallus gallus; test: Induction of intestinal calcium absorption in vitamin-D-deficient chicken assessed per 0.2 ml of plasma at 62 nmol, ip using 45Ca2+ and 40Ca2+ after 18 hrs relative to control; assay type: functional; how it was run: as §3
[17] = test system: Gallus gallus; test: Induction of intestinal calcium absorption in vitamin-D-deficient chicken assessed per 0.2 ml of plasma at 3.1 nmol, ip using 45Ca2+ and 40Ca2+ after 14 hrs; assay type: functional; how it was run: as §3
[18] = test system: Gallus gallus; test: Induction of intestinal calcium absorption in vitamin-D-deficient chicken assessed per 0.2 ml of plasma at 62 nmol, ip using 45Ca2+ and 40Ca2+ after 24 hrs; assay type: functional; how it was run: as §3
[19] = test system: Gallus gallus; test: Induction of intestinal calcium absorption in vitamin-D-deficient chicken assessed per 0.2 ml of plasma at 0.62 nmol, ip using 45Ca2+ and 40Ca2+ after 14 hrs relative to control; assay type: functional; how it was run: as §3
[20] = test system: Gallus gallus; test: Induction of intestinal calcium absorption in vitamin-D-deficient chicken assessed per 0.2 ml of plasma at 3.1 nmol, ip using 45Ca2+ and 40Ca2+ after 14 hrs relative to control; assay type: functional; how it was run: as §3
[21] = test system: Gallus gallus; test: Induction of bone calcium mobilization in vitamin-D-deficient chicken assessed per 100 ml of serum at 310 nmol, ip using 45Ca2+ and 40Ca2+ after 14 hrs; assay type: functional; how it was run: as §2
[22] = test system: Gallus gallus; test: Induction of intestinal calcium absorption in vitamin-D-deficient chicken assessed per 0.2 ml of plasma at 0.62 nmol, ip using 45Ca2+ and 40Ca2+ after 14 hrs; assay type: functional; how it was run: as §3
[23] = test system: Gallus gallus; test: Induction of intestinal calcium absorption in vitamin-D-deficient chicken assessed per 0.2 ml of plasma at 62 nmol, ip using 45Ca2+ and 40Ca2+ after 36 hrs relative to control; assay type: functional; how it was run: as §3
[24] = test system: Gallus gallus; test: Induction of bone calcium mobilization in vitamin-D-deficient chicken assessed per 100 ml of serum at 0.62 nmol, ip using 45Ca2+ and 40Ca2+ after 14 hrs; assay type: functional; how it was run: as §2
[25] = test system: Gallus gallus; test: Induction of intestinal calcium absorption in vitamin-D-deficient chicken assessed per 0.2 ml of plasma at 62 nmol, ip using 45Ca2+ and 40Ca2+ after 24 hrs relative to control; assay type: functional; how it was run: as §3
[26] = test system: Gallus gallus; test: Induction of bone calcium mobilization in vitamin-D-deficient chicken assessed per 100 ml of serum at 15.5 nmol, ip using 45Ca2+ and 40Ca2+ after 14 hrs; assay type: functional; how it was run: as §2
[27] = test system: Gallus gallus; test: Induction of bone calcium mobilization in vitamin-D-deficient chicken assessed per 100 ml of serum at 3.1 nmol, ip using 45Ca2+ and 40Ca2+ after 14 hrs; assay type: functional; how it was run: as §2
[28] = test system: Gallus gallus; test: Induction of intestinal calcium absorption in vitamin-D-deficient chicken assessed per 0.2 ml of plasma at 3.3 nmol, ip using 45Ca2+ and 40Ca2+ after 24 hrs; assay type: functional; how it was run: as §3
[29] = test system: Gallus gallus; test: Induction of intestinal calcium absorption in vitamin-D-deficient chicken assessed per 0.2 ml of plasma at 3.3 nmol, ip using 45Ca2+ and 40Ca2+ after 24 hrs relative to control; assay type: functional; how it was run: as §3
[30] = test system: Gallus gallus; test: Induction of bone calcium mobilization in vitamin-D-deficient chicken assessed per 100 ml of serum at 3.3 nmol, ip using 45Ca2+ and 40Ca2+ after 24 hrs; assay type: functional; how it was run: as §2
[31] = test system: Gallus gallus; test: Induction of intestinal calcium absorption in vitamin-D-deficient chicken assessed per 0.2 ml of plasma at 0.60 nmol, ip using 45Ca2+ and 40Ca2+ after 12 hrs relative to control; assay type: functional; how it was run: as §3
[32] = test system: Gallus gallus; test: Induction of intestinal calcium absorption in vitamin-D-deficient chicken assessed per 0.2 ml of plasma at 3 nmol, ip using 45Ca2+ and 40Ca2+ after 12 hrs relative to control; assay type: functional; how it was run: as §3
[33] = test system: Gallus gallus; test: Induction of intestinal calcium absorption in vitamin-D-deficient chicken assessed per 0.2 ml of plasma at 3 nmol, ip using 45Ca2+ and 40Ca2+ after 12 hrs; assay type: functional; how it was run: as §3
[34] = test system: Gallus gallus; test: Induction of intestinal calcium absorption in vitamin-D-deficient chicken assessed per 0.2 ml of plasma at 0.60 nmol, ip using 45Ca2+ and 40Ca2+ after 12 hrs; assay type: functional; how it was run: as §3
[35] = test system: Gallus gallus; test: Induction of bone calcium mobilization in vitamin-D-deficient chicken assessed per 100 ml of serum at 0.60 nmol, ip using 45Ca2+ and 40Ca2+ after 12 hrs; assay type: functional; how it was run: as §2
[36] = test system: Gallus gallus; test: Induction of bone calcium mobilization in vitamin-D-deficient chicken assessed per 100 ml of serum at 3 nmol, ip using 45Ca2+ and 40Ca2+ after 12 hrs; assay type: functional; how it was run: as §2

C=C1CC[C@H](O)C/C1=C/C=C1\CCC[C@]2(C)[C@@H]([C@H](C)CCCC(C)(C)O)CC[C@@H]12
Activity [1]: Active | Activity [2]: Active

C=C1CC[C@H](O)C/C1=C\C=C1/CCC[C@]2(C)[C@@H]([C@H](C)CCCC(C)(C)O)CC[C@@H]12
Activity [1]: Active | RCI [3]: 0.58% | Activity [2]: Active

C=C1/C(=C\C=C2/CCC[C@]3(C)[C@@H]([C@H](C)CCC(C)(C)O)CC[C@@H]23)C[C@@H](O)C[C@@H]1O
Activity [4]: 5 mg | Activity [5]: 590 cpm | Activity [6]: 930 cpm | Activity [7]: 5.4 mg | Ratio [8]: 2.9 | Activity [9]: 1530 cpm | Activity [10]: 1470 cpm | Ratio [11]: 1.3 | Activity [12]: 4.3 mg | Activity [13]: 5.6 mg | Ratio [14]: 1.8 | Activity [15]: 680 cpm | RCI [3]: 46% | Ratio [16]: 2.8 | Activity [17]: 560 cpm | Activity [18]: 770 cpm | Ratio [19]: 0.8 | Ratio [20]: 1.1 | Activity [21]: 6.5 mg | Activity [22]: 420 cpm | Ratio [23]: 1.1 | Activity [24]: 4.8 mg | Ratio [25]: 1.5 | Activity [26]: 5.1 mg | Activity [27]: 4.4 mg

C=C1CC[C@H](O)C/C1=C\C=C1/CCC[C@]2(C)[C@@H]([C@H](C)CCCCC(C)(C)O)CC[C@@H]12
RCI [3]: 0.066%

C=C1CC[C@H](O)C/C1=C\C=C1/CCC[C@]2(C)[C@@H]([C@H](C)CCC(C)(C)O)CC[C@@H]12
Activity [1]: inactive | RCI [3]: 0.1% | Activity [2]: inactive

C=C1CC[C@H](O)C/C1=C/C=C1\CCC[C@]2(C)[C@@H]([C@H](C)CCCC(C)C)CC[C@@H]12 [CHOLECALCIFEROL]
Activity [28]: 2430 cpm | Ratio [29]: 4.6 | Activity [30]: 6.3 mg

C=C1/C(=C\C=C2/CCC[C@]3(C)[C@@H]([C@H](C)CCCC(C)(C)O)CC[C@@H]23)C[C@@H](O)C[C@@H]1O [CALCITRIOL]
Ratio [31]: 3.1 | Activity [1]: Active | Ratio [32]: 2.5 | Activity [33]: 1320 cpm | Activity [2]: Active | Activity [34]: 1630 cpm | Activity [35]: 6.6 mg | Activity [36]: 6.1 mg
